Measured values gathered from unrelated publications.
Lines come from different studies, so protocols differ.
Effect on: cell growth or viability

| Structure (SMILES) | cell line | method | concentration | time | setting | quantity | result |
| --- | --- | --- | --- | --- | --- | --- | --- |
| CCCCCCCSc1ccc(CC(C)NCC(O)c2cccc(Cl)c2)cc1 (stereo not drawn) | HEK293 |  |  |  |  | IC50 | > 10 µM |
| N.N.[Cl][Pt][Cl] | SK-MEL-28 | resazurin |  |  | dark | EC50 | 3.12 µM |
| Cc1c(C)c2c(c(C)c1O)CC[C@](C)(C(=O)NC1CCC(CN3CCC(c4c[nH]c5ccccc45)CC3)CC1)O2 (stereo partly drawn) | HEK293 |  |  |  |  | IC50 | > 10 µM |
| Cc1ccc2c(CNCC3(N4CCCC4)COC3)c[nH]c2c1 | T98G |  | 30 µM | 48 h |  | viability | 98.5% |
| O=S(=O)([O-])C(F)(F)F.OCc1ccnc(-c2cc(CO)ccn2)c1.[Ru+2].c1cc[cH-]c1.c1ccc(P(c2ccccc2)c2ccccc2)cc1 | HEK293 | MTT |  | 48 h |  | IC50 | 6.7 µM |
| Cc1cc(O)cc2c(C3CCN(CC4CCN(C(=O)/C=C/c5ccc(Cl)c(Cl)c5)CC4)CC3)c[nH]c12 | HEK293 |  |  |  |  | IC50 | > 10 µM |
| Cc1cccc2[nH]cc(CNCC3(N4CCCC4)COC3)c12 | T98G |  | 30 µM | 48 h |  | viability | 60.1% |
| N.N.[Cl][Pt][Cl] | HEK293 | MTT |  | 72 h |  | IC50 | 28.4 µM |
| Cc1cccc(-c2cccc(C)n2)n1.Cc1cccc(-c2cccc(C)n2)n1.F[P-](F)(F)(F)(F)F.F[P-](F)(F)(F)(F)F.[Ru+2].c1ccc2cc(-c3nc4c5cccnc5c5ncccc5c4[nH]3)ccc2c1 | SK-MEL-28 | resazurin |  |  | dark | EC50 | 31.8 µM |
| CNCCN(C)C(=O)Oc1c(Cl)c(C)nc(C)c1-c1ccc(Oc2ccc(OC(F)(F)F)cc2)cc1 | HEK293 |  |  |  |  | IC50 | > 10 µM |
| N.N.[Cl][Pt][Cl] | NCI-H1975 | MTT |  | 72 h |  | IC50 | 6 µM |
| Cc1cccc(-n2ncc(Cl)c(Cl)c2=O)c1 | NCI-H1975 | resazurin |  | 96 h |  | IC50 | 0.14 µM |
